According to PubChem BioAssay:
Records with an inconclusive call do not appear.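 Rule for the calls, unless noted: active = RAM network inhibition above 8.4% in each of two replicates, 3 SD over the compound average; inconclusive = above 8.4% inhibition in only one replicate; inactive = 8.4% inhibition or less in each replicate.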

Experiments:
[1] = S. cerevisiae growth inhibition in permissive medium (OD615), pilot counter-assay for S. cerevisiae lifespan shortening project, permissive growth control (AID 705;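 active = growth inhibition above 25% in both replicates, a cutoff set 3 SD above the mean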); conditions: OD615, 24 h, at 10 µM, hits give high values
Procedure, shortened: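 System: engineered DeaD yeast; Medium: permissive raffinose/galactose medium; Compound dosing: 10 µM single dose, 0.25% DMSO; Incubation: 4 h cell pre-growth, 24 h exposure at 30 °C; Technique: OD at 615 nm; Evaluation: growth inhibition from lowered OD615 after 24 h.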

[2] = S. cerevisiae growth inhibition in restrictive medium, OD615, pilot screen, restrictive growth control, yeast lifespan reduction project (AID 706;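 active = growth inhibition above a set limit, 3 SD over mean compound inhibition, in both replicates, cut at about 43% in these data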;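 note: modified DeaD lifespan yeast strain shifted to restrictive glucose medium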); conditions: OD615, 48 h, at 10 µM, hits give high values
Procedure, shortened: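 Material: modified S. cerevisiae; buffer or medium: CSMM-D glucose medium; doses: one concentration, 10 µM final, 0.25% DMSO; incubation: 48 h compound exposure at 30 °C; detection: optical density at 615 nm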

[3] = doxorubicin toxicity protection in MRP-1 cells – H69AR cells, CellTiter-Glo, duplicate, MRP-1 activator project, pilot screen (AID 807;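 active = viability increase at or above a cutoff of the median across tested compounds plus 3 SD, cut at about 8.5% in these data, passing the limit was not always enough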;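 note: compound pretreatment 18-22 h then 72 h combined with doxorubicin; 0% = doxorubicin alone and 100% = vehicle without doxorubicin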); conditions: H69AR viability with doxorubicin, CellTiter-Glo luminescence; at 10 µM; hits give high values
[4] = viability of HCT116 without oncogenic beta-catenin – human colon tumor cells, pilot screen (AID 823;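 active = cell viability at or below a set limit in both duplicate runs, the limit being the all-compound median minus 4 SD, cut at about 23% in these data, passing the limit was not always enough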;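 note: 0% = wells killed by 20 µM Hyamine and 100% = untreated DMSO cell wells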); conditions: HCT116 beta-catenin knockout viability, CellTiter-Glo, 60 h; at 10 µM; hits give low values
[5] = viability of PTEN-null HCT116 cells – cell-based, HCT116 clonal line, CellTiter-Glo, pilot screen (AID 824;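 active = viability at or below 27.92% in each of two runs, the all-compound median minus 4 SD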;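 note: 0% = 20 µM Hyamine control and 100% = vehicle cell control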); conditions: HCT116 PTEN-deleted viability, 60 h, at 10 µM, hits give low values
[6] = RAM pathway blockade in budding yeast – dse1pr::URA3 reporter, 5-FOA selection, pilot screen (AID 869;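 active = inhibition over a set limit, the all-compound mean plus 3 SD, in both replicate runs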;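 note: 0% = DMSO wells with no growth and 100% = 10 µM 1-NA-PP1 with full growth; RAM network block rescues cells from 5-FOA so hits raise OD615 growth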); conditions: S. cerevisiae dse1pr::URA3 5-FOA growth, OD615, 2 d; at 10 µM; hits give high values; strain carries analog-sensitive mutant Cbk1 kinase
[7] = RAM signaling pathway blockade in yeast – S. cerevisiae, Pdr1DBD-CYC8 efflux-inhibited sensitized strain, primary screen (AID 1298);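 note: 0% = DMSO untreated cells without growth and 100% = 10 µM 1-NA-PP1 full growth; higher means more yeast growth rescued from 5-FOA killing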; conditions: S. cerevisiae cbk1-as DSE1-URA3 strain, 5-FOA growth OD615, 2 d; at 50 µM; hits give high values

COc1ccc(OC)c2c1sc(=NC(=O)C(C)(C)C)n2C
inactive: growth inhibition [1] -7.64% | growth inhibition [2] 6.31% | viability increase [3] -6.23% | viability [4] 84.1% | viability [5] 79.6% | inhibition [6] 3.72% | RAM network inhibition [7] 6.93%

Cc1ccc(/C(O)=C2/C(=O)C(=O)N(CCN3CCOCC3)C2c2cccnc2)cc1 (configuration not stated)
inactive: growth inhibition [1] 6.32% | growth inhibition [2] 4.34% | viability increase [3] 0.49% | viability [4] 93.5% | viability [5] 102% | inhibition [6] -0.11% | RAM network inhibition [7] 0.7%

CC1(C)Cc2c(C#N)c(N3CCCC3)nc(-c3ccco3)c2CO1
inactive: growth inhibition [1] -9.34% | growth inhibition [2] -8.21% | viability increase [3] -5.07% | viability [4] 90.3% | viability [5] 85.7% | inhibition [6] 1.39% | RAM network inhibition [7] -1.01%

COc1ccccc1NC(=O)CSc1nnc(C)o1
inactive: growth inhibition [1] -7.09% | growth inhibition [2] -9.04% | viability increase [3] -1.19% | viability [4] 101% | viability [5] 102% | inhibition [6] 2.02% | RAM network inhibition [7] 2.69%

O=C(c1ccccc1)N1CCN(C2CC(=O)N(CCc3ccccc3)C2=O)CC1 (configuration not stated)
inactive: growth inhibition [1] -3.21% | growth inhibition [2] 4.64% | viability increase [3] 1.3% | viability [4] 96.8% | viability [5] 100% | inhibition [6] 2.52% | RAM network inhibition [7] 4.98%

CCOc1ccc(N2CCCCn3c2nc2c3c(=O)[nH]c(=O)n2C)cc1
inactive: growth inhibition [1] -21.9% | growth inhibition [2] -16.5% | viability increase [3] -1.1% | viability [4] 97.8% | viability [5] 98% | inhibition [6] 1.5% | RAM network inhibition [7] 2.47%

CC1(C)Cc2c(c(N3CCOCC3)nc3sc(C(=O)N4CCCCC4)c(N)c23)CO1
inactive: growth inhibition [1] 2.35% | growth inhibition [2] 29.3% | viability increase [3] -4.48% | viability [4] 100% | viability [5] 96.6% | inhibition [6] 2.62% | RAM network inhibition [7] 3.43%

O=C(CN1C(=O)COc2ccccc21)Nc1ccc(F)cc1
inactive: growth inhibition [1] -5.98% | growth inhibition [2] 6.11% | viability increase [3] -5.59% | viability [4] 106% | viability [5] 91.6% | inhibition [6] 1.26% | RAM network inhibition [7] 0.3%

Cn1nnnc1P(=O)(c1ccccc1)c1ccccc1
inactive: growth inhibition [1] 0.165% | growth inhibition [2] 0.5% | viability increase [3] 0.85% | viability [4] 103% | viability [5] 102% | inhibition [6] 0.995% | RAM network inhibition [7] 1.32%

CC1CCCCN1CCNC(=O)c1cc2c(=O)n(C)c3ccccc3c2n1C (configuration not stated)
inactive: growth inhibition [1] -12.9% | growth inhibition [2] -9.04% | viability increase [3] -6.71% | viability [4] 78.9% | viability [5] 72.7% | inhibition [6] 2.5% | RAM network inhibition [7] 1.31%

O=C(CN1CCN(Cc2ccccc2Cl)C1=O)NCC1CCCO1 (configuration not stated)
inactive: growth inhibition [1] 4.72% | growth inhibition [2] -0.62% | viability increase [3] -2.68% | viability [4] 97.2% | viability [5] 95.5% | inhibition [6] 0.35% | RAM network inhibition [7] 1.49%

COc1cccc(C2CC(c3ccc(C(C)C)cc3)n3nc(N)nc3N2)c1 (configuration not stated)
inactive: growth inhibition [1] -2.39% | growth inhibition [2] 3.09% | viability increase [3] 0.91% | viability [4] 97.1% | viability [5] 95.7% | inhibition [6] 1.5% | RAM network inhibition [7] 3.94%

CC(CNC(=O)c1ccc(Br)o1)NC(=O)c1ccc(Br)o1 (configuration not stated)
inactive: growth inhibition [1] -0.8% | growth inhibition [2] 2.43% | viability increase [3] -0.71% | viability [4] 99% | viability [5] 97.8% | inhibition [6] 1.46% | RAM network inhibition [7] 1.17%

CCOC(=O)NC(Nc1cc(C)ccn1)(C(F)(F)F)C(F)(F)F
inactive: growth inhibition [1] 0.885% | growth inhibition [2] -3.62% | viability increase [3] -1.93% | viability [4] 104% | viability [5] 100% | inhibition [6] 0.28% | RAM network inhibition [7] -1.18%

COc1ccc(OC)c(C(C)NC(=O)c2ccco2)c1 (configuration not stated)
inactive: growth inhibition [1] -6.2% | growth inhibition [2] 2.66% | viability increase [3] -5.99% | viability [4] 40.8% | viability [5] 35.4% | inhibition [6] 0.005% | RAM network inhibition [7] 0.72%

COC(=O)c1ccc2c(c1)N(Cc1nc(-c3cccc(C)c3)oc1C)C(=O)C1CCCN21 (configuration not stated)
inactive: growth inhibition [1] -13% | growth inhibition [2] -8.79% | viability increase [3] -2.37% | viability [4] 92% | viability [5] 84.3% | inhibition [6] 2.06% | RAM network inhibition [7] 5.71%

CCOC(=O)c1ccc(N2C(=O)CC(N3CCN(Cc4ccccc4)CC3)C2=O)cc1 (configuration not stated)
inactive: growth inhibition [1] -18.6% | growth inhibition [2] -15.4% | viability increase [3] 0.7% | viability [4] 101% | viability [5] 103% | inhibition [6] 0.175% | RAM network inhibition [7] 2.65%

C(=N\n1cnnc1)/C1CCCCC1
inactive: growth inhibition [1] -4.95% | growth inhibition [2] -1.24% | viability increase [3] -2.8% | viability [4] 101% | viability [5] 98.4% | inhibition [6] 0.19% | RAM network inhibition [7] 6.93%

C=CCn1c(-c2ccco2)n[nH]c1=S
inactive: growth inhibition [1] 2.98% | growth inhibition [2] -4.35% | viability increase [3] -1.3% | viability [4] 110% | viability [5] 97.6% | inhibition [6] 1.58% | RAM network inhibition [7] 2.89%

O=C(NCCc1ccc(Cl)cc1)c1nnc(Cc2ccc(Cl)cc2)o1
inactive: growth inhibition [1] -3.81% | growth inhibition [2] 3.52% | viability increase [3] 0.2% | viability [4] 103% | viability [5] 103% | inhibition [6] 2.82% | RAM network inhibition [7] 7.52%

COc1cccc(NC(=O)CSc2nnc(Cn3c(=O)sc4ccccc43)n2C)c1
inactive: growth inhibition [1] 1.18% | growth inhibition [2] 18.9% | viability increase [3] -2.91% | viability [4] 102% | viability [5] 104% | inhibition [6] 2.37% | RAM network inhibition [7] 4.95%

Cc1cc(N2CCC(N(C)C3CCCC3)CC2)nc2cc(O)ccc12
inactive: growth inhibition [1] -8.33% | growth inhibition [2] -9.98% | viability increase [3] -7.96% | viability [4] 53.9% | viability [5] 53.7% | inhibition [6] 2.4% | RAM network inhibition [7] 2.21%

COc1ccc(C2C3=C(CCCC3=O)Nc3nc(SCc4ccc(C(=O)O)cc4)nn32)cc1OC (configuration not stated)
inactive: growth inhibition [1] -7.69% | growth inhibition [2] -1.59% | viability increase [3] -0.88% | viability [4] 92.8% | viability [5] 95.3% | inhibition [6] 3.18% | RAM network inhibition [7] 3.48%

CCc1c(C(C)O)oc2ccc3c(C)cc(=O)oc3c12 (configuration not stated)
inactive: growth inhibition [1] -9.42% | growth inhibition [2] 2.23% | viability increase [3] -3.86% | viability [4] 84.3% | viability [5] 82.2% | inhibition [6] 1.06% | RAM network inhibition [7] 6.56%

CC(C)C(NS(=O)(=O)c1ccc2c(c1)oc(=O)n2C)C(=O)N1CCN(C2CCCCC2)CC1 (configuration not stated)
inactive: growth inhibition [1] -2.87% | growth inhibition [2] -9.46% | viability increase [3] -3.02% | viability [4] 106% | viability [5] 95.6% | inhibition [6] 0.14% | RAM network inhibition [7] 6.54%

COC(=O)c1ccc(-n2nnnc2SCC(=O)N2CCCCC2)cc1
inactive: growth inhibition [1] -8.57% | growth inhibition [2] -21.9% | viability increase [3] -3% | viability [4] 85.8% | viability [5] 86.1% | inhibition [6] 0.045% | RAM network inhibition [7] 1.64%

Cc1cc(C)c2c(n1)SCC(=O)N2CC(=O)NCCC1=CCCCC1
inactive: growth inhibition [1] -0.205% | growth inhibition [2] 4.58% | viability increase [3] -0.04% | viability [4] 103% | viability [5] 92.9% | inhibition [6] 0.52% | RAM network inhibition [7] 2.59%

O=c1[nH]c(=S)[nH]nc1Cc1ccccc1
inactive: growth inhibition [1] -10% | growth inhibition [2] 13.4% | viability increase [3] -0.79% | viability [4] 101% | viability [5] 98.2% | inhibition [6] 0.12% | RAM network inhibition [7] 6.46%

CN(C)S(=O)(=O)c1ccc(-c2ccccc2)cc1
inactive: growth inhibition [1] -6.75% | growth inhibition [2] -4.33% | viability increase [3] 0.02% | viability [4] 91.9% | viability [5] 90.6% | inhibition [6] 0.455% | RAM network inhibition [7] 8.77%

CC(=O)Nn1cc2c(=O)n(C)c(=O)n(C)c2c1
inactive: growth inhibition [1] -5.47% | growth inhibition [2] 1.6% | viability increase [3] 0.99% | viability [4] 98.3% | viability [5] 99.7% | inhibition [6] 1.68% | RAM network inhibition [7] 1.13%

COc1ccc(-c2cc(C(=O)O)c3ccccc3n2)c(OC)c1
inactive: growth inhibition [1] -10.4% | growth inhibition [2] 0.26% | viability increase [3] -2.6% | viability [4] 82.2% | viability [5] 89.3% | inhibition [6] 1.47% | RAM network inhibition [7] 5.56%

Cc1ccc(OCCCN(C)C)c(Br)c1
inactive: growth inhibition [1] -0.99% | growth inhibition [2] -6.73% | viability increase [3] -1.22% | viability [4] 89.1% | viability [5] 87.7% | inhibition [6] 1.03% | RAM network inhibition [7] 2.05%

Cc1cccc(-n2ncc3c(N4CCC(C)CC4)ncnc32)c1
inactive: growth inhibition [1] -5.82% | growth inhibition [2] 10.6% | viability increase [3] 4.21% | viability [4] 81.4% | viability [5] 82.9% | inhibition [6] -0.31% | RAM network inhibition [7] 1.32%

CCOC(=O)Cn1c(=O)oc2cc(S(=O)(=O)Nc3c(C)cc(C)cc3C)ccc21
inactive: growth inhibition [1] -11.4% | growth inhibition [2] -14.1% | viability increase [3] -2.56% | viability [4] 94.5% | viability [5] 95.3% | inhibition [6] 0.86% | RAM network inhibition [7] 4.9%

Cn1c(=O)c2c(nc(Sc3ncccn3)n2Cc2ccc(Cl)cc2)n(C)c1=O
inactive: growth inhibition [1] -0.82% | growth inhibition [2] 1.5% | viability increase [3] -2.38% | viability [4] 82.4% | viability [5] 71.1% | inhibition [6] 1.8% | RAM network inhibition [7] 0.26%

C=C(C)Cn1c(C2CC(=O)N(Cc3ccccc3)C2)nc2ccccc21 (configuration not stated)
inactive: growth inhibition [1] -0.245% | growth inhibition [2] -1.79% | viability increase [3] -1.95% | viability [4] 97.1% | viability [5] 93.2% | inhibition [6] 1.46% | RAM network inhibition [7] 2.18%
